Data reported in ChEMBL document CHEMBL1143009, “D- and L-2',3'-didehydro-2',3'-dideoxy-3'-fluoro-carbocyclic nucleosides: synthesis, anti-HIV activity and mechanism of resistance” (J Med Chem, 2007).

How the values were obtained:
PBMC = assay: Cytotoxicity against human PBMC; format: cell-based
Vero = assay: Cytotoxicity against African green monkey Vero cells; format: cell-based; conditions: chlorocebus sabaeus
[1] = tested on: Human immunodeficiency virus 1; assay: Antiviral activity against HIV1 LAV1 in human PBM cells by RT assay; format: functional, organism-based; conditions: for EC50 / EC90: Human immunodeficiency virus 1, LAV1, PBMC
Procedure, shortened: (§1)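 Human PBM cells were infected with HIV-1. The strain was LAI by default, or xxBRU where indicated. Antiviral activity was reported as EC50 and EC90.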

[2] = tested on: Human immunodeficiency virus 1; assay: Ratio of EC50 for lamivudine-resistant HIV1 M184V mutant to EC50 for HIV1 […]; format: functional
Procedure, shortened: (§2)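 Human PBM cells infected with lamivudine-resistant HIV-1 M184V and, in parallel, wild-type HIV-1 (xxBRU where footnoted, otherwise LAI). EC50 was determined for each virus, and the mutant EC50 was divided by the wild-type EC50. Carbovir served as positive control.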

[3] = tested on: Human immunodeficiency virus 1; assay: Antiviral activity against lamivudine-resistant HIV1 M184V mutant in human PBMC cells by RT assay; format: functional, organism-based; procedure, shortened: as §2
[4] = tested on: Human immunodeficiency virus 1; assay: Antiviral activity against HIV1 xxBRU in human PBM cells by RT assay; format: functional, organism-based; procedure, shortened: as §1
[5] = Human immunodeficiency virus 1, PBMC
[6] = Human immunodeficiency virus 1, xxBRU, PBMC

Structure (SMILES) | Activity (PBMC) [µM] | Activity (Vero) [µM] | EC50 [1] [µM] | EC90 [1] [µM] | ED90 [1] [µM] | Ratio [2] | ED90 [3] [µM] | EC50 [3, 5] [µM] | EC50 [4, 6] [µM] | EC90 [4, 6] [µM] | EC90 [3, 5] [µM] | ED90 [4] [µM]
Nc1ncnc2c1ncn2[C@H]1C=C(F)[C@H](CO)C1 | > 100 | > 100 | 14.8 | 40.6 |  |  |  |  |  |  |  | 
Nc1ccn([C@@H]2C=C(F)[C@@H](CO)C2)c(=O)n1 | > 100 | > 100 | 7.1 | 72 |  |  |  |  |  |  |  | 
OC[C@@H]1C[C@@H](n2cnc3c(O)ncnc32)C=C1F | > 100 | > 100 | > 100 |  | >100 |  |  |  |  |  |  | 
Nc1ccn([C@H]2C=C(F)[C@H](CO)C2)c(=O)n1 | > 100 | > 100 | > 100 |  | >100 |  |  |  |  |  |  | 
Nc1nc2c(ncn2[C@@H]2C[C@@H](CO)C(F)(F)C2)c(=O)[nH]1 | > 100 | > 100 | > 100 |  | >100 |  |  |  |  |  |  | 
Nc1nc2c(ncn2[C@H]2C=C(F)[C@H](CO)C2)c(=O)[nH]1 | 21.1 | > 100 | 0.41 | 2.8 |  | 38.8 | 14.9 | 3.8 | 0.098 | 0.58 |  | 
OC[C@@H]1C[C@@H](n2cnc3c(O)ncnc32)CC1(F)F | > 100 | > 100 | > 100 |  | >100 |  |  |  |  |  |  | 
Nc1ncnc2c1ncn2[C@@H]1C=C(F)[C@@H](CO)C1 | > 100 | > 100 | 10.3 | 33.5 |  |  |  |  |  |  |  | 
Nc1nc2c(ncn2[C@H]2C=C[C@@H](CO)C2)c(=O)[nH]1 [CARBOVIR] |  |  |  |  |  | 2.3 |  | 0.2 | 0.087 |  | 1.1 | 0.27
Nc1ncnc2c1ncn2[C@@H]1C[C@@H](CO)C(F)(F)C1 | 95.1 | > 100 | > 100 |  | >100 |  |  |  |  |  |  | 
Cc1cn([C@@H]2C=C(F)[C@@H](CO)C2)c(=O)[nH]c1=O | > 100 | > 100 | 6.4 | > 100 |  |  |  |  |  |  |  | 
Cc1cn([C@@H]2C[C@@H](CO)C(F)(F)C2)c(=O)[nH]c1=O | > 100 | > 100 | > 100 |  | >100 |  |  |  |  |  |  | 
OC[C@H]1C[C@H](n2cnc3c(O)ncnc32)C=C1F | > 100 | > 100 | > 100 |  | >100 |  |  |  |  |  |  | 
Nc1ccn([C@@H]2C[C@@H](CO)C(F)(F)C2)c(=O)n1 | > 100 | > 100 | > 100 |  | >100 |  |  |  |  |  |  | 
Nc1nc2c(ncn2[C@@H]2C=C(F)[C@@H](CO)C2)c(=O)[nH]1 | > 100 | > 100 | 20.7 | > 100 |  |  |  |  |  |  |  | 
Cc1cn([C@H]2C=C(F)[C@H](CO)C2)c(=O)[nH]c1=O | > 100 | > 100 | 68.8 | > 100 |  |  |  |  |  |  |  | 
